Tests used:
Canis familiaris [1] = experiment: Inotropic activity determined by evaluating the % change in Cardiac out put (CO)at a dose of 30 ug/kg administered intravenously […]; type: functional, Canis lupus familiaris
Outline: (§1)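 Mongrel dogs of either sex, 7–15 kg, anesthetized with sodium pentobarbital (30 mg/kg iv), open-chest, intubated and ventilated on room air. Compounds given intravenously. A femoral artery catheter with pressure transducer recorded SBP and DBP. dP/dtmax, right ventricular contractile force, cardiac output and heart rate were also recorded, as % change at each iv dose.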

Canis familiaris [2] = experiment: Inotropic activity determined by evaluating the % change in contractile force (CF) of right ventricle at a dose of 30 ug/kg administered intravenously […]; type: functional, Canis lupus familiaris, Heart right ventricle; outline: as §1
Canis familiaris [3] = experiment: Inotropic activity determined by evaluating the % change in Diastolic Blood Pressure (DBP) at a dose of 100 ug/kg administered intravenously […]; type: functional, Canis lupus familiaris; outline: as §1
Canis familiaris [4] = experiment: Inotropic activity determined by evaluating the % change in Heart Rate (HR) at a dose of 10 ug/kg administered intravenously […]; type: functional, Canis lupus familiaris; outline: as §1
Canis familiaris [5] = experiment: Inotropic activity determined by evaluating the % change in Heart Rate (HR) at a dose of 30 ug/kg administered intravenously […]; type: functional, Canis lupus familiaris; outline: as §1
Canis familiaris [6] = species: Canis familiaris; experiment: Positive inotropic in the isolated papillary muscle of the dog.; type: functional, Canis lupus familiaris
Outline: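 Right ventricular anterior papillary muscle with septum, from mongrel dogs (7–12 kg, pentobarbital 30 mg/kg iv). It was perfused at about 100 mmHg via the septal artery with blood from a heparinized donor dog and paced at 120/min (1 ms pulses, about 1.5× threshold). Isometric tension was recorded. Saline solutions were injected intra-arterially, with amrinone as reference. ED15 (15% rise in developed tension) was taken from log dose-response curves. Results are mean ± SEM (n = 7) or mean ± range (n = 2).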

Canis familiaris [7] = experiment: Inotropic activity determined by evaluating the % change in contractile force (CF) of right ventricle at a dose of 100 ug/kg administered intravenously […]; type: functional, Canis lupus familiaris, Heart right ventricle; outline: as §1
Canis familiaris [8] = experiment: Inotropic activity determined by evaluating the maximum rate of rise in left ventricular pressure at a dose of 30 ug/kg administered intravenously […]; type: functional, Canis lupus familiaris, Muscle tissue; outline: as §1
Canis familiaris [9] = experiment: Inotropic activity determined by evaluating the % change in Cardiac out put (CO)at a dose of 10 ug/kg administered intravenously […]; type: functional, Canis lupus familiaris; outline: as §1
Canis familiaris [10] = experiment: Inotropic activity determined by evaluating the % change in Diastolic Blood Pressure (DBP) at a dose of 10 ug/kg administered intravenously […]; type: functional, Canis lupus familiaris; outline: as §1
Canis familiaris [11] = experiment: Inotropic activity determined by evaluating the % change in contractile force (CF) of right ventricle at a dose of 10 ug/kg administered intravenously […]; type: functional, Canis lupus familiaris, Heart right ventricle; outline: as §1
Canis familiaris [12] = experiment: Inotropic activity determined by evaluating the % change in Cardiac out put (CO)at a dose of 100 ug/kg administered intravenously […]; type: functional, Canis lupus familiaris; outline: as §1
Canis familiaris [13] = experiment: Inotropic activity determined by evaluating the % change in Systolic Blood Pressure (SBP) at a dose of 30 ug/kg administered intravenously […]; type: functional, Canis lupus familiaris, Muscle tissue; outline: as §1
Canis familiaris [14] = experiment: Inotropic activity determined by evaluating the % change in Systolic Blood Pressure (SBP) at a dose of 100 ug/kg administered intravenously […]; type: functional, Canis lupus familiaris, Muscle tissue; outline: as §1
Canis familiaris [15] = experiment: Inotropic activity determined by evaluating the % change in Heart Rate (HR) at a dose of 100 ug/kg administered intravenously […]; type: functional, Canis lupus familiaris; outline: as §1
Canis familiaris [16] = experiment: Inotropic activity determined by evaluating the maximum rate of rise in left ventricular pressure at a dose of 10 ug/kg administered intravenously […]; type: functional, Canis lupus familiaris, Muscle tissue; outline: as §1
Canis familiaris [17] = experiment: Inotropic activity determined by evaluating the % change in Systolic Blood Pressure (SBP) at a dose of 10 ug/kg administered intravenously […]; type: functional, Canis lupus familiaris; outline: as §1
Canis familiaris [18] = experiment: Inotropic activity determined by evaluating the % change in Diastolic Blood Pressure (DBP) at a dose of 30 ug/kg administered intravenously […]; type: functional, Canis lupus familiaris; outline: as §1
Canis familiaris [19] = experiment: Inotropic activity determined by evaluating the maximum rate of rise in left ventricular pressure at a dose of 100 ug/kg administered intravenously […]; type: functional, Canis lupus familiaris, Muscle tissue; outline: as §1
Canis familiaris [20] = species: Canis familiaris; experiment: Positive inotropic activity determined in the […](that produced 30% increase in dose- response curves [dP/dt(max)]); type: functional; conditions: Canis lupus familiaris
Outline: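 In the anesthetized open-chest dog (mongrel, 7–15 kg, pentobarbital 30 mg/kg iv, ventilated on room air), compounds were given intravenously and LV dP/dtmax was recorded. The dose giving a 30% rise in dP/dtmax was read from the dose-response curves. Results are mean ± SEM (n = 3) or mean ± range (n = 2).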

Canis familiaris [21] = experiment: Inotropic activity determined by evaluating the % change in Heart Rate (HR) at a dose of 1000 ug/kg administered intravenously […]; type: functional, Canis lupus familiaris; outline: as §1
Canis familiaris [22] = experiment: Inotropic activity determined by evaluating the % change in contractile force (CF) of right ventricle at a dose of 1000 ug/kg administered intravenously […]; type: functional, Canis lupus familiaris, Heart right ventricle; outline: as §1
Canis familiaris [23] = experiment: Inotropic activity determined by evaluating the % change in Systolic Blood Pressure (SBP) at a dose of 300 ug/kg administered intravenously […]; type: functional, Canis lupus familiaris, Muscle tissue; outline: as §1
Canis familiaris [24] = experiment: Inotropic activity determined by evaluating the maximum rate of rise in left ventricular pressure at a dose of 300 ug/kg administered intravenously […]; type: functional, Canis lupus familiaris, Muscle tissue; outline: as §1
Canis familiaris [25] = experiment: Inotropic activity determined by evaluating the maximum rate of rise in left ventricular pressure at a dose of 1000 ug/kg administered intravenously […]; type: functional, Canis lupus familiaris, Muscle tissue; outline: as §1
Canis familiaris [26] = experiment: 0 Inotropic activity determined by evaluating the % change in Systolic Blood Pressure (SBP) at a dose of 1000 ug/kg administered intravenously […]; type: functional, Canis lupus familiaris; outline: as §1
Canis familiaris [27] = experiment: Inotropic activity determined by evaluating the % change in Diastolic Blood Pressure (DBP) at a dose of 1000 ug/kg administered intravenously […]; type: functional, Canis lupus familiaris; outline: as §1
Canis familiaris [28] = experiment: Inotropic activity determined by evaluating the % change in Heart Rate (HR) at a dose of 300 ug/kg administered intravenously […]; type: functional, Canis lupus familiaris, Muscle tissue; outline: as §1
Canis familiaris [29] = experiment: Inotropic activity determined by evaluating the % change in Cardiac out put (CO)at a dose of 300 ug/kg administered intravenously […]; type: functional, Canis lupus familiaris; outline: as §1
Canis familiaris [30] = experiment: Inotropic activity determined by evaluating the % change in Diastolic Blood Pressure (DBP) at a dose of 300 ug/kg administered intravenously […]; type: functional, Canis lupus familiaris; outline: as §1
Canis familiaris [31] = experiment: Inotropic activity determined by evaluating the % change in contractile force (CF) of right ventricle at a dose of 300 ug/kg administered intravenously […]; type: functional, Canis lupus familiaris, Heart right ventricle; outline: as §1
Canis familiaris [32] = experiment: Inotropic activity determined by evaluating the % change in Cardiac out put (CO)at a dose of 1000 ug/kg administered intravenously […]; type: functional, Canis lupus familiaris; outline: as §1
Canis familiaris [33] = experiment: Inotropic activity determined by evaluating the % change in Systolic Blood Pressure (SBP) at a dose of 1000 ug/kg administered intravenously […]; type: functional, Canis lupus familiaris, Muscle tissue; outline: as §1

Row | Structure (SMILES) | Change of CO (Canis familiaris [1]) | Change of CF (Canis familiaris [2]) | Change of DBP (Canis familiaris [3]) | Change of HR (Canis familiaris [4]) | Change of HR (Canis familiaris [5]) | ED15 (Canis familiaris [6]) | Change of CF (Canis familiaris [7]) | dP/dt (Canis familiaris [8]) | Change of CO (Canis familiaris [9]) | Change of DBP (Canis familiaris [10]) | Change of CF (Canis familiaris [11]) | Change of CO (Canis familiaris [12]) | Change of SBP (Canis familiaris [13]) | Change of SBP (Canis familiaris [14]) | Change of HR (Canis familiaris [15]) | dP/dt (Canis familiaris [16]) | Change of SBP (Canis familiaris [17]) | Change of DBP (Canis familiaris [18]) | dP/dt (Canis familiaris [19]) | ED30 (Canis familiaris [20]) | other results
1 | Cl.Oc1ccc(-c2ccc(Nc3ccncc3)cc2)nn1 | 5.4% | 19.9% | -27.6% | 1.3% | 2.4% | 50 µg | 33.7% | 39.6% | 1.6% | -7.5% | 11% | 7.7% | -11.9% | -22.3% | 4.2% | 20.2% | -3.6% | -20% | 57.1% | 0.022 mg/kg | 
2 | Cc1cc(O)nnc1-c1ccc(Nc2ccncc2)cc1.Cl |  |  |  |  |  | 165 µg |  |  |  |  |  |  |  |  |  |  |  |  |  | > 1 mg/kg | Change of HR (Canis familiaris [21]): 5.8%; Change of CF (Canis familiaris [22]): 10.5%; Change of SBP (Canis familiaris [23]): 0.5%; dP/dt (Canis familiaris [24]): -2.2%; dP/dt (Canis familiaris [25]): 6.2%; Change of SBP (Canis familiaris [26]): 1.9%; Change of DBP (Canis familiaris [27]): 1.4%; Change of HR (Canis familiaris [28]): -1.3%; Change of CO (Canis familiaris [29]): 9.6%; Change of DBP (Canis familiaris [30]): -0.3%; Change of CF (Canis familiaris [31]): -1.1%; Change of CO (Canis familiaris [32]): 7.6%
3 | O=C1CCC(c2ccc(-n3ccnc3)cc2)=NN1 [IMAZODAN] | 26.3% | 42.2% | -28.3% | 3.6% | 8.1% |  | 83.8% | 22.3% | 11.2% | -8.1% | 13.8% | 35.5% | -9.6% | -16.9% | 16.1% | 10.3% | -4.8% | -16.5% | 49.3% | 0.046 mg/kg | 
4 | Nc1cc(-c2ccncc2)c[nH]c1=O [INAMRINONE] |  |  | -4.7% |  |  | 200 µg | 6.5% |  |  |  |  | 1.9% |  | -5% | 1.2% |  |  |  | 6.7% | 0.472 mg/kg | Change of HR (Canis familiaris [21]): 8.1%; Change of CF (Canis familiaris [22]): 79.7%; Change of SBP (Canis familiaris [23]): -2.7%; dP/dt (Canis familiaris [24]): 22.3%; dP/dt (Canis familiaris [25]): 54.8%; Change of DBP (Canis familiaris [27]): -14.1%; Change of SBP (Canis familiaris [33]): -5.5%; Change of HR (Canis familiaris [28]): 3.8%; Change of CO (Canis familiaris [29]): 15.6%; Change of DBP (Canis familiaris [30]): -4.1%; Change of CF (Canis familiaris [31]): 22.4%; Change of CO (Canis familiaris [32]): 36.5%
